Laboratory results published in ChEMBL document CHEMBL1135642, “Synthesis and biological evaluation of 7,8,9,10-tetrahydroimidazo[1,2-c]pyrido[3,4-e]pyrimdin-5(6H)-ones as functionally selective ligands of the benzodiazepine receptor site on the GABA(A) receptor” (J Med Chem, 2002).

Legend:
[1] = target: T1, Gamma-aminobutyric acid receptor subunit alpha-2 (Homo sapiens, UniProt P47869); experiment: Effective concentration against gamma-aminobutyric acid (GABA) A receptor, alpha 2; design: species or system Xenopus laevis
T1 sequence (P47869 whole entry): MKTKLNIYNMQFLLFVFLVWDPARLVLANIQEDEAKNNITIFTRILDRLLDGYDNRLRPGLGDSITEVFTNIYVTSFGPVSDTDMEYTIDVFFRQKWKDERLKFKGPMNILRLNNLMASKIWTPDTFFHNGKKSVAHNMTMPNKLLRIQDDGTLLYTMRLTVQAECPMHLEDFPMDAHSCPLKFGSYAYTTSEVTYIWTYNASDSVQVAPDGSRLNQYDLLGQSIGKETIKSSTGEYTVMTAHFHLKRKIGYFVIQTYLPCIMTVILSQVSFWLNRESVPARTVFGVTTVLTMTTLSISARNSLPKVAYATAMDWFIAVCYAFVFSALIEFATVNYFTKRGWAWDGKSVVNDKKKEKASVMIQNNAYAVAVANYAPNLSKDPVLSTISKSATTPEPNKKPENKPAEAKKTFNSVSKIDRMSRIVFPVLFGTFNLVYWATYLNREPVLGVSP
Summary of the method: (§1)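 Xenopus laevis oocytes were injected with human cRNA for the α, β and γ subunits needed to express each receptor subtype (α1, α2, α3 or α5). Electrophysiological recording was used to read potentiation, and the effective concentration and maximal percent potentiation were derived from it.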

[2] = target: GABA-A receptor; anion channel; experiment: Binding affinity was determined by displacement of [3H]flumazenil from rat cortex homogenates; assay type: functional
Summary of the method: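 Displacement of [3H]flumazenil from rat cortex homogenates. Values are averages (±SD); some analogues were run once as a single set of triplicates. NA means an IC50 was not achieved at the highest dose tested.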

[3] = target: T2, Gamma-aminobutyric acid receptor subunit alpha-1 (Homo sapiens, UniProt P14867); experiment: Effective concentration against gamma-aminobutyric acid (GABA) A receptor, alpha 1; design: species or system Xenopus laevis; summary of the method: as §1
T2 sequence (P14867 whole entry): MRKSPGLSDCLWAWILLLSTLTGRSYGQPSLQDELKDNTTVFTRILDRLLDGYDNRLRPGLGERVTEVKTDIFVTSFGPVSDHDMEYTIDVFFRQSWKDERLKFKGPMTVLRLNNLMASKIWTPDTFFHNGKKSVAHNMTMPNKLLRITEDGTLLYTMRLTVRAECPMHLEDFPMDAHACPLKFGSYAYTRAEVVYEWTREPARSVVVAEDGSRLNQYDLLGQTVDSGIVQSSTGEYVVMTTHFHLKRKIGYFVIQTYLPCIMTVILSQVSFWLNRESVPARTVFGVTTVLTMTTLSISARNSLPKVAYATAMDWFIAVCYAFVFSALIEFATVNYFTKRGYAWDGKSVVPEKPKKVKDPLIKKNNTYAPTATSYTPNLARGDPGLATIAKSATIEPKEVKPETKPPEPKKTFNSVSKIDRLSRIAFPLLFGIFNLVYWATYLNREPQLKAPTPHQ

[4] = target: T3, Gamma-aminobutyric acid receptor subunit alpha-3 (Homo sapiens, UniProt P34903); experiment: Effective concentration against gamma-aminobutyric acid (GABA) A receptor, alpha 3; design: species or system Xenopus laevis; summary of the method: as §1
T3 sequence (P34903 whole entry): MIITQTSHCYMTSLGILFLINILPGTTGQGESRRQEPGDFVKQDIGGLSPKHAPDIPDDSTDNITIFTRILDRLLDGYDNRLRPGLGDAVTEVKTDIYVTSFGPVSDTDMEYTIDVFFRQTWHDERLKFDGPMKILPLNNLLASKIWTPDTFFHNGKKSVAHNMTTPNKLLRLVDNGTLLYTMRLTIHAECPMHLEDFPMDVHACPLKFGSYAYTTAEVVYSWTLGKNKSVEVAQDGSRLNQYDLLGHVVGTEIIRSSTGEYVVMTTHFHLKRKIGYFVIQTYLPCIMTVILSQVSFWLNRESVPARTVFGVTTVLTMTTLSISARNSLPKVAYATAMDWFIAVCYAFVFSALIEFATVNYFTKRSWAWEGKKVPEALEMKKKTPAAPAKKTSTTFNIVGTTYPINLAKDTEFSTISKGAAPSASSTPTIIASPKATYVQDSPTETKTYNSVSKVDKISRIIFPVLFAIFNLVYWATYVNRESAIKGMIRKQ

[5] = target: T4, Gamma-aminobutyric acid receptor subunit alpha-5 (Homo sapiens, UniProt P31644); experiment: Effective concentration against Gamma-aminobutyric acid A receptor, alpha 5; design: species or system Xenopus laevis; summary of the method: as §1
T4 sequence (P31644 whole entry): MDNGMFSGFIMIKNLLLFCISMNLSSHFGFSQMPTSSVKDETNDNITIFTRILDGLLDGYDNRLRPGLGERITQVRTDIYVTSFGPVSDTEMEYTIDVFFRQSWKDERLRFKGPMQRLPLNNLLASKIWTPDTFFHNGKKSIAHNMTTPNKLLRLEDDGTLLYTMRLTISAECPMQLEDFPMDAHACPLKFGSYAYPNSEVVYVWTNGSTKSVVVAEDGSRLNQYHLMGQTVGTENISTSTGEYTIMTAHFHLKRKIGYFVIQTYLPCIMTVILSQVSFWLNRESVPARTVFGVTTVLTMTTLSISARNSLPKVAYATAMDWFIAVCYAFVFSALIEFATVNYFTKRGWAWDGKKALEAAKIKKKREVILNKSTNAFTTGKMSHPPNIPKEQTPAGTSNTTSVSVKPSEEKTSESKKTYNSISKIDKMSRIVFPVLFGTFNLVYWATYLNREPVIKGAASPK

[6] = target: T5, Gamma-aminobutyric acid receptor subunit alpha-1 (Homo sapiens) (UniProt P14867); experiment: Maximum percent potentiation against gamma-aminobutyric acid (GABA) A receptor, alpha 1; conditions: Xenopus laevis; summary of the method: as §1
T5 sequence (whole entry): T2 sequence (P14867 whole entry)

[7] = target: T6, Gamma-aminobutyric acid receptor subunit alpha-2 (Homo sapiens) (UniProt P47869); experiment: Maximum percent potentiation against gamma-aminobutyric acid (GABA) A receptor, alpha 2; conditions: Xenopus laevis; summary of the method: as §1
T6 sequence (whole entry): T1 sequence (P47869 whole entry)

[8] = target: T7, Gamma-aminobutyric acid receptor subunit alpha-5 (Homo sapiens) (UniProt P31644); experiment: Maximum percent potentiation against gamma-aminobutyric acid (GABA) A receptor, alpha 5; conditions: Xenopus laevis; summary of the method: as §1
T7 sequence (whole entry): T4 sequence (P31644 whole entry)

[9] = target: T8, Gamma-aminobutyric acid receptor subunit alpha-3 (Homo sapiens) (UniProt P34903); experiment: Maximum percent potentiation against gamma-aminobutyric acid (GABA) A receptor, alpha 3; conditions: Xenopus laevis; summary of the method: as §1
T8 sequence (whole entry): T3 sequence (P34903 whole entry)

| SMILES | Ki [2] [nM] | Activity [6] [%] | Activity [7] [%] | further results |
| --- | --- | --- | --- | --- |
| CC(c1ccccc1F)N1CCc2nc(O)n3cc(-c4ccccc4F)nc3c2C1 (configuration not stated) | 1.7 |  |  |  |
| CCOC(=O)N1CCc2nc(O)n3cc(-c4ccccc4F)nc3c2C1 | 64 |  |  |  |
| O=c1[nH]c2c(c3nc(-c4ccccc4F)cn13)CN(Cc1cccnc1)CC2 | 1.4 |  |  | EC50 [1]: 101 nM; EC50 [4]: 23 nM; EC50 [3]: 56 nM |
| Oc1nc2c(c3nc(-c4ccccc4F)cn13)CN(CCCc1ccccc1)CC2 | 147 |  |  |  |
| Oc1nc2c(c3nc(-c4cc(F)ccc4F)cn13)CN(Cc1ccccc1)CC2 |  | 59 | 82 | EC50 [1]: 188 nM; EC50 [3]: 36 nM |
| O=c1[nH]c2c(c3nc(-c4ccc(F)cc4)cn13)CN(Cc1ccccc1)CC2 | 21 |  |  | EC50 [1]: 245 nM; EC50 [3]: 136 nM |
| Oc1nc2c(c3nc(-c4ccccc4F)cn13)CN(CC1CCCCC1)CC2 |  | 114 | 71 | Activity [8]: 101%; Activity [9]: 115% |
| CN1CCc2nc(O)n3cc(-c4ccccc4F)nc3c2C1 |  | 0 | 0 |  |
| COc1ccc(-c2cn3c(O)nc4c(c3n2)CN(C)CC4)c(F)c1 | 45 |  |  |  |
| O=C(OCc1ccccc1)N1CCc2nc(O)n3cc(-c4ccccc4F)nc3c2C1 |  | 5 | 8 | Activity [8]: 3%; Activity [9]: 0% |

Continued, in another order:

| Ki [2] [nM] | Activity [6] [%] | Activity [7] [%] | SMILES | further results |
| --- | --- | --- | --- | --- |
| 11.3 |  |  | O=c1[nH]c2c(c3nc(-c4cccc(F)c4)cn13)CN(Cc1ccccc1)CC2 | EC50 [1]: 154 nM; EC50 [3]: 120 nM |
| 240 |  |  | COc1ccc(-c2cn3c(O)nc4c(c3n2)CN(C)CC4)cc1 |  |
| 2 |  |  | O=c1[nH]c2c(c3nc(-c4ccc(F)cc4F)cn13)CN(Cc1ccccc1)CC2 | EC50 [1]: 210 nM; EC50 [4]: 500 nM; EC50 [3]: 92 nM; EC50 [5]: 323 nM |
|  | 67 | 179 | Oc1nc2c(c3nc(-c4ccccc4)cn13)CN(Cc1ccccc1)CC2 |  |
| 26 |  |  | C=CCN1CCc2[nH]c(=O)n3cc(-c4ccccc4F)nc3c2C1 | EC50 [1]: 284 nM; EC50 [4]: 344 nM; EC50 [3]: 170 nM |
| 797 |  |  | COc1ccccc1-c1cn2c(O)nc3c(c2n1)CN(Cc1ccccc1)CC3 |  |
| 71 |  |  | Oc1nc2c(c3nc(-c4cccc(Cl)c4)cn13)CN(Cc1ccccc1)CC2 |  |
|  | 63 | 184 | Oc1nc2c(c3nc(-c4ccc(F)cc4F)cn13)CN(Cc1ccccc1)CC2 | Activity [8]: 30%; Activity [9]: 95% |
| 230 |  |  | CCCCOC(=O)N1CCc2nc(O)n3cc(-c4ccccc4F)nc3c2C1 |  |
| 41 | 0 | 0 | CC(=O)N1CCc2nc(O)n3cc(-c4ccccc4F)nc3c2C1 | Activity [8]: 0%; EC50 [4]: 71 nM; Activity [9]: 11% |
| 92 |  |  | O=C(c1cccnc1)N1CCc2nc(O)n3cc(-c4ccccc4F)nc3c2C1 |  |
| 56 | 0 | 0 | CCN1CCc2nc(O)n3cc(-c4ccccc4F)nc3c2C1 | Activity [8]: 0%; EC50 [4]: 935 nM; Activity [9]: 14% |
| 83 |  |  | O=C(c1ccccc1)N1CCc2nc(O)n3cc(-c4ccccc4F)nc3c2C1 |  |
| 388 |  |  | O=C(Cc1ccccc1)N1CCc2nc(O)n3cc(-c4ccccc4F)nc3c2C1 |  |
